Results reported in article PMC2854813 (Advanced synthesis & catalysis, 2009).
Where two headings read alike, the source gives them in different places.

Tests used:
[1] = molecular target: T1, PETNR (Enterobacter cloacae, UniProt P71278); assay: Steady-state kinetics of PETNR with α,β-unsaturated activated alkenes; format: biochemical, Enterobacter cloacae st. PB2; details: for Km / kcat: apparent, 5% ethanol
T1 sequence (P71278 1-365): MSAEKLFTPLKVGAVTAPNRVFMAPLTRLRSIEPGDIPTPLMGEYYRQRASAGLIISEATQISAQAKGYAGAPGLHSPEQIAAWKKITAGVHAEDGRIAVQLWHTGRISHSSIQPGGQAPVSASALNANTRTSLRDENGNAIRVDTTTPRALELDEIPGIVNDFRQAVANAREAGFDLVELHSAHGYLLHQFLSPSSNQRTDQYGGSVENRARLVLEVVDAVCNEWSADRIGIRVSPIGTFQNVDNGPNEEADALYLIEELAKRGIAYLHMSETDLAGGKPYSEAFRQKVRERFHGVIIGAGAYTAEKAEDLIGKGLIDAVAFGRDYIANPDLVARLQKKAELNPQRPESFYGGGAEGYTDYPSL

[2] = molecular target: T1, PETNR; assay: Substrate screen of PETNR by spectrophotometric assays or GC analysis; format: biochemical, Enterobacter cloacae st. PB2
[3] = molecular target: T1, PETNR; assay: Time course of ketoisophorone reduction and product racemisation, PETNR 0.02 μM; format: biochemical, Enterobacter cloacae st. PB2
Method in brief: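 Racemisation time course of ketoisophorone reduction at pH 7.0 over 24 h; substrate added in DMF (2% final). Controls at 8 h either removed enzyme by 10 kDa spin filtration (5000 rpm, 5 min) or added the PETNR inhibitor 1,4,5,6-tetrahydroNADPH (1.2 mg), then incubated to 24 h total. Conversion by GC (DB-Wax); ee by GC (Chirasil-DEX-CB).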

[4] = molecular target: T1, PETNR; assay: Time effect on optical purity of levodione at PETNR 2 μM; format: biochemical, Enterobacter cloacae st. PB2; details: Supporting Information Table S1
[5] = molecular target: T1, PETNR; assay: Aerobic versus anaerobic steady-state reaction rate of PETNR; format: biochemical, Enterobacter cloacae st. PB2; details: aerobic compared to anaerobic assays
Method in brief: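 NADPH oxidation was followed at 340 nm (365 nm for substrates absorbing at 340 nm) for 2 min at 25 °C. Anaerobic runs used a glove box (<5 ppm O2) with deoxygenated enzyme; aerobic runs were done outside it.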

[6] = molecular target: T1, PETNR; details: cited from earlier work
[7] = molecular target: T1, PETNR; assay: Enzyme concentration dependence of the reduction of ketoisophorone by PETNR; format: biochemical, Enterobacter cloacae st. PB2; details: 2 h, pH 7.0, 3a 5 mM, NADPH 6 mM
Method in brief: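 Ketoisophorone (5 mM) and NADPH (6 mM) with varied PETNR in 50 mM phosphate pH 7.0, shaken at 130 rpm at 30 °C for 2 h. Extraction was into ethyl acetate containing internal standard. Conversion was by GC (DB-Wax) and ee by GC on a Chirasil-DEX-CB column.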

[8] = anaerobic, pH 7.0, 25 °C, NADPH 100 μM

## CC1=CC(=O)NC1=O [2a, 2-Methylmaleimide]
[1]
  Ki: 3.2 ± 0.7 mM

## O=C(O)/C=C/c1ccccc1 [trans-cinnamic acid]
[2]
  activity of PETNR towards the substrate (in words): did not reduce

## NC(=O)/C=C/c1ccccc1 [trans-cinnamide]
[2]
  activity of PETNR towards the substrate (in words): did not reduce

## BrC1C=CCCC1 (stereo not drawn) [3-bromocyclohexene]
[2]
  activity of PETNR towards the substrate (in words): no activity

## BrC=Cc1ccccc1 [β-bromostyrene]
[2]
  activity of PETNR towards the substrate (in words): no activity

## C[C@@H]1CC(=O)CC(C)(C)C1=O [(R)-3b, (R)-Levodione]
[3]; PETNR 0.02 μM, pH 7.0, 30 °C, aqueous, non-enzymatic
  decline in enantiopurity with time (rate of racemisation): approximately 3 % ee/h
[4]
  rate of racemisation: 3 % ee/h

## COC(=O)/C=C/c1ccccc1 [methyl trans-cinnamate]
[2]
  activity of PETNR towards the substrate (in words): did not reduce

## C/C=C/C#N [crotonitrile]
[2]
  activity of PETNR towards the substrate (in words): no activity

## O=C1C=CCCC1 [4a, 2-cyclohexenone]
[1]
  Ki: 23.3 ± 1.7 mM
[5]
  reduction in the overall steady-state reaction rate: 18%

## CCC=C(C)C=O [10a, 2-methylpentenal]
[1]; [8]
  Km: 102 ± 10.5 µM
  kcat: 6.23 ± 0.33 s⁻¹
[1]; substrate inhibition, anaerobic, pH 7.0, 25 °C, NADPH 100 μM
  Ki: 1.93 ± 0.46 mM
[5]
  reduction in the overall steady-state reaction rate: 48%

## O=C(O)/C=C(\C(=O)O)c1ccccc1 [3-phenylmaleic acid]
[2]
  activity of PETNR towards the substrate (in words): did not reduce

## N#CC1=CCCCC1 [cyclohexene-1-carbonitrile]
[2]
  activity of PETNR towards the substrate (in words): no activity

## O=C(O)C1=CCCCC1 [1-cyclohexene-1-carboxylic acids, 1-cyclohexene-1-carboxylic acid]
[2]
  activity of PETNR towards the substrate (in words): did not reduce

## NC(=O)C1=CN([C@@H]2O[C@H](COP(=O)(O)OP(=O)(O)OC[C@H]3O[C@@H](n4cnc5c(N)ncnc54)[C@H](OP(=O)(O)O)[C@@H]3O)[C@@H](O)[C@H]2O)CCC1 [NADPH4, 1,4,5,6-tetrahydroNADPH]
[6]
  inhibition of PETNR activity (in words): excellent inhibitor

## CC1=CC(=O)CCC1 [15a, 3-methylcyclohexenone]
[2]
  activity of PETNR towards the substrate (in words): significant reduction in enzyme activity

## CC1=CC(=O)CC(C)(C)C1=O [3a, ketoisophorone]
[1]; [8]
  Km: 13.7 ± 0.5 µM
  kcat: 5.52 ± 0.10 s⁻¹
[7]; enzyme 0.002 μM
  Conv. [%]: 2%
[7]; enzyme 0.02 μM
  Conv. [%]: 37%
[7]; enzyme 0.2 μM
  Conv. [%]: >99%
[7]; enzyme 2 μM
  Conv. [%]: >99%
[3]; 0.5 h, PETNR 0.02 μM, pH 7.0
  Conv. [%]: 14%
[3]; 1 h, PETNR 0.02 μM, pH 7.0
  Conv. [%]: 27%
[3]; 1.5 h, PETNR 0.02 μM, pH 7.0
  Conv. [%]: 37%
[3]; 3 h, PETNR 0.02 μM, pH 7.0
  Conv. [%]: 53%
[3]; 4 h, PETNR 0.02 μM, pH 7.0
  Conv. [%]: 69%
[3]; 6 h, PETNR 0.02 μM, pH 7.0
  Conv. [%]: 85%
[3]; 8 h, PETNR 0.02 μM, pH 7.0
  Conv. [%]: 94%
[3]; 12 h, PETNR 0.02 μM, pH 7.0
  Conv. [%]: 98%
[3]; 22 h, PETNR 0.02 μM, pH 7.0
  Conv. [%]: >99%
[3]; 24 h, PETNR 0.02 μM, pH 7.0
  Conv. [%]: >99%
[3]; 24 h, PETNR inhibitor NADPH4 (1.2 mg) added after 8 h
  Conv. [%]: 99%
[3]; 24 h, filtered (10 K filter) after 8 h to remove all enzyme content
  Conv. [%]: 99%

## O=C1C=C(c2ccccc2)CCC1 [3-phenylcyclohexene-1-one]
[2]
  activity of PETNR towards the substrate (in words): inactive

## CC1=CC(=O)CC1 [16a, 3-methylcyclopentenone]
[2]
  activity of PETNR towards the substrate (in words): significant reduction in enzyme activity

## COC(=O)C1=CCCCC1 [methyl cyclohexenecarboxylate, methyl 1-cyclohexene-1-carboxylate]
[2]
  activity of PETNR towards the substrate (in words): did not reduce

## N#C/C=C/c1ccccc1 [trans-cinnamonitrile]
[2]
  activity of PETNR towards the substrate (in words): no activity
